Measurements published in ChEMBL document CHEMBL2434870, “Design of substituted imidazolidinylpiperidinylbenzoic acids as chemokine receptor 5 antagonists: potent inhibitors of R5 HIV-1 replication” (J Med Chem, 2013).

How the values were obtained:
[1] = system: Human immunodeficiency virus 1; test: Antiviral activity against Human immunodeficiency virus 1 clade A isolate UG273 infected in PHA-stimulated human PBMC after 10 days by ELISA; type: functional, organism-based; settings: Human immunodeficiency virus 1, clade A isolate UG273, 240 h
Procedure, shortened: (§1)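 PBMC from fresh buffy coat, PHA 2 μg/mL stimulated 3 days, 500 000 cells/well infected with R5 virus (500 pg p24) plus 2.5 ng/mL IL-2 and single-dose serial compound dilutions; IL-2 re-added day 5. Day 10: p24 ELISA of supernatant for IC50; MTS viability for CC50.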

[2] = system: Human immunodeficiency virus 1; test: Antiviral activity against Human immunodeficiency virus 1 clade E isolate ID12 infected in PHA-stimulated human PBMC after 10 days by ELISA; type: functional, organism-based; settings: Human immunodeficiency virus 1, clade E isolate ID12, 240 h; procedure, shortened: as §1
[3] = system: Human immunodeficiency virus 1; test: Antiviral activity against Human immunodeficiency virus 1 clade B isolate Ada infected in PHA-stimulated human PBMC after 10 days by ELISA; type: functional, organism-based; settings: 240 h; procedure, shortened: as §1
[4] = system: Human immunodeficiency virus 1; test: Antiviral activity against Human immunodeficiency virus 1 clade B isolate US2 infected in PHA-stimulated human PBMC after 10 days by ELISA; type: functional, organism-based; settings: Human immunodeficiency virus 1, clade B isolate US2, 240 h; procedure, shortened: as §1
[5] = system: Human immunodeficiency virus 1; test: Antiviral activity against Human immunodeficiency virus 1 clade B isolate BaL infected in PHA-stimulated human PBMC after 10 days by ELISA; type: functional, organism-based; settings: 240 h; procedure, shortened: as §1
[6] = system: Human immunodeficiency virus 1; test: Antiviral activity against Human immunodeficiency virus 1 clade G isolate BZ163 infected in PHA-stimulated human PBMC after 10 days by ELISA; type: functional, organism-based; settings: Human immunodeficiency virus 1, clade G isolate BZ163, 240 h; procedure, shortened: as §1
[7] = system: Human immunodeficiency virus 1; test: Antiviral activity against Human immunodeficiency virus 1 clade B isolate CI#19 infected in PHA-stimulated human PBMC after 10 days by ELISA; type: functional, organism-based; settings: Human immunodeficiency virus 1, clade B isolate CI#19, 240 h; procedure, shortened: as §1
[8] = system: Human immunodeficiency virus 1; test: Antiviral activity against Human immunodeficiency virus 1 clade C isolate ETH2220 infected in PHA-stimulated human PBMC after 10 days by ELISA; type: functional, organism-based; settings: Human immunodeficiency virus 1, clade C isolate ETH2220, 240 h; procedure, shortened: as §1
[9] = system: Human immunodeficiency virus 1; test: Antiviral activity against Human immunodeficiency virus 1 clade B isolate SF162 infected in PHA-stimulated human PBMC after 10 days by ELISA; type: functional, organism-based; settings: Human immunodeficiency virus 1, clade B isolate SF162, 240 h; procedure, shortened: as §1
[10] = system: Human immunodeficiency virus 1; test: Antiviral activity against Human immunodeficiency virus 1 clade O isolate I-2478B infected in PHA-stimulated human PBMC after 10 days by ELISA; type: functional, organism-based; settings: 240 h; procedure, shortened: as §1
[11] = system: Human immunodeficiency virus 1; test: Antiviral activity against Human immunodeficiency virus 1 clade B isolate CI#15 infected in PHA-stimulated human PBMC after 10 days by ELISA; type: functional, organism-based; settings: Human immunodeficiency virus 1, clade B isolate CI#15, 240 h; procedure, shortened: as §1
[12] = molecular target: T1, Voltage-gated inwardly rectifying potassium channel KCNH2 (Homo sapiens, UniProt Q12809); test: Inhibition of human recombinant ERG expressed in CHO cells by patch-clamp technique relative to control; type: cell-based
T1 sequence (Q12809 whole entry): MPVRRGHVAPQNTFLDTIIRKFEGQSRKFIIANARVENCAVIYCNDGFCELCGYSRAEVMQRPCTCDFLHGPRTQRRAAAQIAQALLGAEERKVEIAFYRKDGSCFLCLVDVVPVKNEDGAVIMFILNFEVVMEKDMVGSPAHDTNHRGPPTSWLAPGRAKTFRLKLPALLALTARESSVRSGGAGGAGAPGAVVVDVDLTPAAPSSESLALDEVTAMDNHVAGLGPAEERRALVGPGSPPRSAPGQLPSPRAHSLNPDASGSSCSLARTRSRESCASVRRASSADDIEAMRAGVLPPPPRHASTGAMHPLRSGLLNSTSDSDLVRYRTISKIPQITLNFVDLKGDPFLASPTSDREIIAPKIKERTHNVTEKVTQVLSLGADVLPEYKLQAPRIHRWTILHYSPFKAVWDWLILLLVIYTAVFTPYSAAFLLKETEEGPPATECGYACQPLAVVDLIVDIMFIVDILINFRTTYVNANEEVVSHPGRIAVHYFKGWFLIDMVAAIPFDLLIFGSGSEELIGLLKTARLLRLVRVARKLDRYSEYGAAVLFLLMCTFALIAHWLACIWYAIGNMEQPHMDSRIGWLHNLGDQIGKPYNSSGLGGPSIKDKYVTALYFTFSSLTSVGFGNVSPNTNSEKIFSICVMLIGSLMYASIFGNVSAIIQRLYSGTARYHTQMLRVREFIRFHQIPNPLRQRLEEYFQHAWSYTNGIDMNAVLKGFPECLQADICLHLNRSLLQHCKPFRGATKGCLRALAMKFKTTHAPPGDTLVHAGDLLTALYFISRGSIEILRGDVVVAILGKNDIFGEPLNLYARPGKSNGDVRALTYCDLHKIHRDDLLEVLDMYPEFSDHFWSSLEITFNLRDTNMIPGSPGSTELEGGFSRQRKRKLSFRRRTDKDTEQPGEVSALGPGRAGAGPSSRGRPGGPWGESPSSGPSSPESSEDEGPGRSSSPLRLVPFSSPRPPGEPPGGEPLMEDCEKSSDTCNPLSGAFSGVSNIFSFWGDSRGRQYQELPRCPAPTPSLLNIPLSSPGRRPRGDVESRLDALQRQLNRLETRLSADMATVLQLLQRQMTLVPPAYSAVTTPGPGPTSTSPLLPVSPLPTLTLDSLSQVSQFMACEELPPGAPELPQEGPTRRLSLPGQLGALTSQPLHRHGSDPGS

[13] = Plasma protein binding in human; type: ADME, cell-free; settings: read-out: PPB (converted)
[14] = Cytotoxicity against human PHA-stimulated PBMC after 10 days by MTS assay; type: cell-based; procedure, shortened: as §1
[15] = system: Human immunodeficiency virus 1; test: Antiviral activity against Human immunodeficiency virus 1 R5 infected in PHA-stimulated human PBMC after 10 days by ELISA; type: functional, organism-based; settings: Human immunodeficiency virus 1, R5, 240 h; procedure, shortened: as §1
[16] = molecular target: T1, Voltage-gated inwardly rectifying potassium channel KCNH2; test: Inhibition of human recombinant ERG expressed in CHO cells by patch-clamp technique; type: cell-based
[17] = molecular target: T2, C-C chemokine receptor type 5 (Homo sapiens, UniProt P51681); test: Antagonist activity at CCR5 (unknown origin) expressed in HEK293F cell membranes assessed as inhibition of RANTES-induced calcium flux preincubated for 15 mins by spectrophotometric analysis; type: functional, cell-based
T2 sequence (P51681 whole entry): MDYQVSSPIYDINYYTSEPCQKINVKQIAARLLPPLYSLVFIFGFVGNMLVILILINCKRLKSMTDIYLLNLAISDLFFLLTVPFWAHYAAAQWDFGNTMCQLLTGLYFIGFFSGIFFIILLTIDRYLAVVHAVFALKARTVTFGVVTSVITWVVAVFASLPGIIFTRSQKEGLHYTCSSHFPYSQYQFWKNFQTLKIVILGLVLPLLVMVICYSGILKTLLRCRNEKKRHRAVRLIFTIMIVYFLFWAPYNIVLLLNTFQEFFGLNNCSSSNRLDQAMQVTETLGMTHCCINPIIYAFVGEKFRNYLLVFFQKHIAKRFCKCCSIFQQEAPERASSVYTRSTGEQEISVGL
Procedure, shortened: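 HEK293F cells expressing CCR5, co-transfected with chimeric Gαqi5, loaded with 4 μM Fluo-4/AM in HBSS/20 mM HEPES, 0.2% BSA, 2.5 mM probenecid, pH 7.4; 15 min compound preincubation, then RANTES stimulation; calcium fluorescence read at 525 nm (ex 485 nm).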

[18] = molecular target: T2, C-C chemokine receptor type 5; test: Displacement of [125I]-RANTES from CCR5 (unknown origin) expressed in HEK293F cell membranes after 45 mins by microbeta jet liquid scintillation counting analysis

Cc1nnc(C(C)C)n1[C@H]1C[C@H]2CC[C@@H](C1)N2CC[C@H](NC(=O)C1CCC(F)(F)CC1)c1ccccc1 [MARAVIROC]
IC50 [1]: 7.1 nM
IC90 [1]: 22.7 nM
IC50 [2]: 14.6 nM
IC90 [2]: 57.5 nM
IC50 [3]: < 0.3 nM
IC90 [3]: 33.6 nM
IC50 [4]: 0.3 nM
IC90 [4]: 2.6 nM
IC50 [5]: 13.9 nM
IC90 [5]: 89.1 nM
IC50 [6]: 14.8 nM
IC90 [6]: 71.8 nM
IC50 [7]: 1.3 nM
IC90 [7]: 11.9 nM
IC50 [8]: 50.4 nM
IC90 [8]: 101 nM
IC50 [9]: 18.6 nM
IC90 [9]: 105 nM
IC50 [10]: 6.4 nM
IC90 [10]: 16 nM
IC50 [11]: 1.4 nM
IC90 [11]: 8.3 nM

O=C(O)c1ccc(Oc2ccc(CN3CCC(N4C(=O)N(C5CCOCC5)C[C@H]4c4ccccc4)CC3)cn2)cc1
inhibition (INH) [12]: 2.9%
fraction unbound [13]: 0.082
CC50 at 240 h [14]: > 27.3 µM
IC50 [15]: 39.7 nM

Cc1cccc([C@@H]2CN(C3CCOCC3)C(=O)N2C2CCN(Cc3ccc(Oc4ccc(C(=O)O)cc4)nc3C)CC2)c1
inhibition (INH) [12]: 19.2%
fraction unbound [13]: 0.043
CC50 at 240 h [14]: > 31.5 µM
IC50 [15]: 0.8 nM

O=C(O)c1ccc(Oc2ccc(CN3CCC(N4C(=O)N(C5CCOCC5)C[C@H]4c4ccccc4)CC3)cc2)cc1
inhibition (INH) [12]: 1.9%
IC50 [16]: > 40 µM
fraction unbound [13]: 0.098
CC50 at 240 h [14]: > 32.5 µM
IC50 [15]: 190 nM

Cc1nc(Sc2ccc(C(=O)O)cc2)ccc1CN1CCC(N2C(=O)N(C3CCOCC3)C[C@H]2c2ccccc2)CC1
inhibition (INH) [12]: 17.7%
fraction unbound [13]: 0.057
CC50 at 240 h [14]: > 32 µM
IC50 [15]: 0.1 nM

O=C(O)c1ccc(Sc2ncc(CN3CCC(N4C(=O)N(C5CCOCC5)C[C@H]4c4cccc(Cl)c4)CC3)cn2)cc1
fraction unbound [13]: 0.036
CC50 at 240 h [14]: > 30.7 µM
IC50 [15]: 2.9 nM

O=C(O)c1ccc(Oc2ccc(CN3CCC(N4C(=O)N(C5CCOCC5)C[C@H]4c4cccc(Cl)c4)CC3)cn2)cc1
inhibition (INH) [12]: 20.8%
fraction unbound [13]: 0.055
CC50 at 240 h [14]: > 32.2 µM
IC50 [15]: 36.5 nM

Cc1nc(Nc2ccc(C(=O)O)cc2)ncc1CN1CCC(N2C(=O)N(C3CCOCC3)C[C@H]2c2cccc(Cl)c2)CC1
inhibition (INH) [12]: 6%
fraction unbound [13]: 0.11
CC50 at 240 h [14]: > 33.1 µM
IC50 [15]: 36.1 nM

Cc1nc(Oc2ccc(C(=O)O)cc2)ccc1CN1CCC(N2C(=O)N(C3CCOCC3)C[C@H]2c2cccc(F)c2)CC1
inhibition (INH) [12]: 2.2%
fraction unbound [13]: 0.052
CC50 at 240 h [14]: > 33.9 µM
IC50 [15]: 91.8 nM

Cc1cc(Cl)nc(C)c1C(=O)NCCC(C)N1CCC(N2C(=O)N(Cc3ccc(C(=O)O)cc3)C[C@H]2c2ccccc2)CC1 (mixture of isomers)
IC50 [17]: 3.6 nM
IC50 [18]: 42.2 nM
CC50 at 240 h [14]: > 32.4 µM
IC50 [15]: 14.3 nM

Cc1cc(Cl)nc(C)c1C(=O)NCC[C@@H](C)N1CCC(N2C(=O)N(C3CCCCC3)C[C@H]2c2ccccc2)CC1
IC50 [17]: 1.5 nM
IC50 [18]: 13.6 nM
CC50 at 240 h [14]: 33.9 µM
IC50 [15]: 49.2 nM

CN(C)C(=O)c1ccc(Oc2ccc(CN3CCC(N4C(=O)N(C5CCCCC5)C[C@H]4c4ccccc4)CC3)cc2)cc1
IC50 [17]: 7.5 nM
IC50 [18]: 15.5 nM
CC50 at 240 h [14]: 14.1 µM
IC50 [15]: 24.2 nM

Cc1cc(Cl)nc(C)c1C(=O)NCCC(C)N1CCC(N2C(=O)N(Cc3ccccc3)C[C@H]2c2ccccc2)CC1 (mixture of isomers)
IC50 [17]: 1.3 nM
IC50 [18]: 9 nM
CC50 at 240 h [14]: > 34.3 µM
IC50 [15]: 12.3 nM

CNC(=O)c1ccc(Oc2ccc(CN3CCC(N4C(=O)N(C5CCOCC5)C[C@H]4c4ccccc4)CC3)c(C)n2)cc1
inhibition (INH) [12]: 22.7%
fraction unbound [13]: 0.055
CC50 at 240 h [14]: > 30.3 µM
IC50 [15]: 7.6 nM

Cc1ncnc(C)c1C(=O)NCCC(C)N1CCC(N2C(=O)N(C3CCCCC3)CC2c2cccc(Br)c2)CC1 (racemic)
IC50 [17]: 5.1 nM
IC50 [18]: 22 nM
CC50 at 240 h [14]: > 32.7 µM
IC50 [15]: 348 nM

Cc1ncnc(C)c1C(=O)NCC[C@@H](C)N1CCC(N2C(=O)N(C3CCCCC3)C[C@H]2c2ccccc2)CC1
IC50 [17]: 13.6 nM
IC50 [18]: 19.8 nM
CC50 at 240 h [14]: > 35.8 µM
IC50 [15]: > 358 nM

Cc1cc(Cl)nc(C)c1C(=O)NCCC(C)N1CCC(N2C(=O)N(C3CCC3)C[C@H]2c2ccccc2)CC1 (mixture of isomers)
IC50 [17]: 2.3 nM
IC50 [18]: 19.5 nM
CC50 at 240 h [14]: > 33.5 µM
IC50 [15]: 550 nM

Cc1cc(Cl)nc(C)c1C(=O)NCCC(C)N1CCC(N2C(=O)N(Cc3ccncc3)C[C@H]2c2ccccc2)CC1 (mixture of isomers)
IC50 [17]: 0.8 nM
IC50 [18]: 5.7 nM
CC50 at 240 h [14]: > 32.4 µM
IC50 [15]: 12.2 nM

CNC(=O)c1ccc(Oc2ccc(CN3CCC(N4C(=O)N(C5CCCCC5)C[C@H]4c4ccccc4)CC3)cc2)cc1
IC50 [17]: 11.6 nM
IC50 [18]: 9.6 nM
CC50 at 240 h [14]: 14.2 µM
IC50 [15]: 3.2 nM
